Source: ChEMBL document CHEMBL3769316, “Discovery of novel heteroarylmethylcarbamodithioates as potent anticancer agents: Synthesis, structure-activity relationship analysis and biological evaluation” (Eur J Med Chem, 2016)
Activity calls are given as the source filed them. The rule behind the calls is not given here.

Assays:
[1] = Cytotoxicity against human PC3 cells after 72 hrs by alamar blue assay; type: functional, cell-based; details: PC-3, 72 h
Procedure, shortened: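 PC-3 cells were grown at 37 °C, 5% CO₂ in F-12K with 10% FBS, penicillin and streptomycin. They were seeded overnight and treated with at least five concentrations for 72 h. Alamar blue (10% in medium) was added for 2-4 h, and fluorescence was read at 530/590 nm. IC50 was taken from the dose-response curves.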

PC-3 [2] = test: Induction of apoptosis in human PC3 cells assessed as increase in late apoptotic cells after 48 hrs by annexin V-FITC/propidium iodide staining-based flow cytometry; type: functional, cell-based
Procedure, shortened: (§1)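 After 48 h exposure to graded concentrations, both floating and adherent cells were collected into binding buffer. They were stained with Annexin V-FITC plus PI for 15 min in the dark and analysed immediately by flow cytometry. Annexin V+/PI− cells were counted as early apoptotic and Annexin V+/PI+ cells as late apoptotic.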

PC-3 [3] = test: Induction of cell cycle arrest in human PC3 cells assessed as accumulation at G2/M phase at 2 uM after 24 hrs by propidium iodide staining-based flow cytometry (reference value: 19.9%); type: functional
Bel-7402 [4] = test: Induction of cell cycle arrest in human Bel7402 cells assessed as accumulation at G0/G1 phase at 2 uM after 24 hrs by propidium iodide staining-based flow cytometry (reference value: 36.76%); type: functional
PC-3 [5] = test: Induction of mitotic arrest in human PC3 cells assessed as increase in supernumerary centrosome formation at 2 uM after 6 hrs using DAPI staining by immunofluorescence-based laser scanning confocal microscopy; type: functional, cell-based
Procedure, shortened: (§2)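 PC-3 cells on confocal dishes were exposed 6 h to compound (2 µM) or taxol (40 nM), then fixed in 4% paraformaldehyde overnight at 4 °C and blocked. They were stained overnight at 4 °C with anti-β-tubulin and anti-γ-tubulin (1:100 each), then 1 h with Alexa Fluor 488/647 secondaries, and co-stained for DNA. Spindles and centrosomes were imaged by confocal microscopy.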

[6] = Cytotoxicity against human LO2 cells after 72 hrs by alamar blue assay; type: cell-based; details: L02, 72 h
Procedure, shortened: (§3)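 Cells seeded and cultured overnight, then exposed to compound at varying concentrations for 72 h. Cells were then incubated 2-4 h in medium containing 10% Alamar blue, and fluorescence was read at ex 530/em 590 nm. Dose-response curves used at least five concentrations, and IC50 (50% growth inhibition) was taken from these curves. Culture was at 37 °C.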

[7] = Cytotoxicity against human HCT8 cells after 72 hrs by alamar blue assay; type: functional, cell-based; details: HCT-8, 72 h; procedure, shortened: as §3
PC-3 [8] = test: Induction of mitotic arrest in human PC3 cells assessed as increase in MPM-2 level at 0.5 to 4 uM after 24 hrs by Western blot method; type: functional, cell-based
Procedure, shortened: (§4)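 PC-3 cells were treated 24 h with compound (0.5-4 µM) or taxol (40 nM) as positive control, then lysed in RIPA with PMSF and protease inhibitors. Lysates were run on SDS-PAGE and transferred to PVDF, which was blocked with 5% milk for 1 h. Membranes were probed overnight at 4 °C for MPM-2 (1:1000), phospho-H3 (1:600) or β-actin (1:1000), followed by HRP secondary and chemiluminescence.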

Bel-7402 [9] = test: Induction of cell cycle arrest in human Bel7402 cells assessed as accumulation at G2/M phase at 2 uM after 24 hrs by propidium iodide staining-based flow cytometry (reference value: 16%); type: functional
[10] = Cytotoxicity against human COLO205 cells after 72 hrs by alamar blue assay; type: functional, cell-based; details: COLO 205, 72 h; procedure, shortened: as §3
[11] = Cytotoxicity against HEK293T cells after 72 hrs by alamar blue assay; type: cell-based; details: Homo sapiens, HEK-293T
PC-3 [12] = test: Induction of cell cycle arrest in human PC3 cells assessed as accumulation at S phase at 2 uM after 24 hrs by propidium iodide staining-based flow cytometry (reference value: 37.86%); type: functional
PC-3 [13] = test: Induction of cell cycle arrest in human PC3 cells assessed as accumulation at G0/G1 phase at 2 uM after 24 hrs by propidium iodide staining-based flow cytometry (reference value: 42.23%); type: functional
Bel-7402 [14] = test: Induction of cell cycle arrest in human Bel7402 cells assessed as accumulation at S phase at 2 uM after 24 hrs by propidium iodide staining-based flow cytometry (reference value: 47.24%); type: functional
SK-BR-3 = test: Cytotoxicity against human SK-BR-3 cells after 72 hrs by alamar blue assay; type: functional, cell-based; details: SK-BR-3, 72 h; procedure, shortened: as §3
NCI-H522 = test: Cytotoxicity against human NCI-H522 cells after 72 hrs by alamar blue assay; type: functional, cell-based; details: NCI-H522, 72 h; procedure, shortened: as §3
PC-3 [15] = test: Induction of mitotic arrest in human PC3 cells assessed as increase in histone H3 phosphorylation at Ser10 at 0.5 to 4 uM after 24 hrs by Western blot method; type: functional, cell-based; procedure, shortened: as §4
Bel-7402 [16] = test: Induction of apoptosis in human Bel7402 cells assessed as increase in late apoptotic cells after 48 hrs by annexin V-FITC/propidium iodide staining-based flow cytometry; type: functional, cell-based; procedure, shortened: as §1
Bel-7402 [17] = test: Induction of apoptosis in human Bel7402 cells assessed as increase in early apoptotic cells after 48 hrs by annexin V-FITC/propidium iodide staining-based flow cytometry; type: functional, cell-based; procedure, shortened: as §1
[18] = Cytotoxicity against human SW620 cells after 72 hrs by alamar blue assay; type: functional, cell-based; details: SW-620, 72 h
Procedure, shortened: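 SW620 cells were kept at 37 °C in 100% air in Leibovitz's L-15 with 10% FBS, penicillin and streptomycin. After overnight seeding, cells were given at least five concentrations for 72 h. Cells were then incubated 2-4 h with 10% Alamar blue, and fluorescence was read at ex 530/em 590 nm. IC50 was interpolated from the dose-response curves.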

PC-3 [19] = test: Induction of apoptosis in human PC3 cells assessed as chromatin condensation at 0.5 to 2 uM after 48 hrs by Hoechst 33342 staining-based fluorescence microscopy; type: functional, cell-based
Procedure, shortened: (§5)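 Cells were treated with graded concentrations for 48 h, washed with PBS and fixed in 4% paraformaldehyde for 15 min. They were then stained with Hoechst 33342 (10 µg/ml in PBS) for 10 min at room temperature. Nuclear morphology and chromatin condensation were imaged by fluorescence microscopy under UV illumination.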

[20] = Cytotoxicity against human Bel7402 cells after 72 hrs by alamar blue assay; type: functional, cell-based; details: Bel-7402, 72 h; procedure, shortened: as §3
PC-3 [21] = test: Induction of mitotic arrest in human PC3 cells assessed as increase in multipolar spindle formation at 2 uM after 6 hrs using DAPI staining by immunofluorescence-based laser scanning confocal microscopy; type: functional, cell-based; procedure, shortened: as §2
NCI-H460 = test: Cytotoxicity against human NCI-H460 cells after 72 hrs by alamar blue assay; type: functional, cell-based; details: NCI-H460, 72 h; procedure, shortened: as §3
[22] = Cytotoxicity against human HCT116 cells after 72 hrs by alamar blue assay; type: functional, cell-based; details: HCT-116, 72 h; procedure, shortened: as §3
[23] = Cytotoxicity against human DU145 cells after 72 hrs by alamar blue assay; type: functional, cell-based; details: DU-145, 72 h; procedure, shortened: as §3
PC-3 [24] = test: Induction of apoptosis in human PC3 cells assessed as increase in early apoptotic cells after 48 hrs by annexin V-FITC/propidium iodide staining-based flow cytometry; type: functional, cell-based; procedure, shortened: as §1
Bel-7402 [25] = test: Induction of apoptosis in human Bel7402 cells assessed as chromatin condensation at 1 to 4 uM after 48 hrs by Hoechst 33342 staining-based fluorescence microscopy; type: functional, cell-based; procedure, shortened: as §5
MDA-MB-468 = test: Cytotoxicity against human MDA-MB-468 cells after 72 hrs by alamar blue assay; type: functional, cell-based; details: MDA-MB-468, 72 h; procedure, shortened: as §3
NCI-H1299 = test: Cytotoxicity against human NCI-H1299 cells after 72 hrs by alamar blue assay; type: functional, cell-based; details: NCI-H1299, 72 h; procedure, shortened: as §3

With `S=C(NCc1cccnc1)SCCc1nnc(-c2ccccc2)o1` the IC50 [1] was 0.39 µM, the Activity (PC-3 [2]) was “Dose-dependent effect” and the Activity (PC-3 [3]) was 51.1%. For the same compound, the Activity (Bel-7402 [4]) was 21.42%, the Activity (PC-3 [5]) was “Active” and the IC50 [6] was 9.67 µM. For the same compound, the IC50 [7] was 5.98 µM, the Activity (PC-3 [8]) was “Active” and the Activity (Bel-7402 [9]) was 46.27%. For the same compound, the IC50 [10] was 7.92 µM, the IC50 [11] was 14.6 µM and the Activity (PC-3 [12]) was 26.46%. The Activity (PC-3 [13]) was 22.41%, the Activity (Bel-7402 [14]) was 29.9% and the IC50 (SK-BR-3) was 0.58 µM. For the same compound, the IC50 (NCI-H522) was 2.16 µM, the Activity (PC-3 [15]) was “Active” and the Activity (Bel-7402 [16]) was “Dose-dependent effect”. For the same compound, the Activity (Bel-7402 [17]) was “Dose-dependent effect”, the IC50 [18] was 3.8 µM and the Activity (PC-3 [19]) was “Active”. The IC50 [20] was 1.23 µM, the Activity (PC-3 [21]) was “Active” and the IC50 (NCI-H460) was 6.07 µM. For the same compound, the IC50 [22] was 8.21 µM, the IC50 [23] was 3.34 µM and the Activity (PC-3 [24]) was “Dose-dependent effect”. For the same compound, the Activity (Bel-7402 [25]) was “Active”, the IC50 (MDA-MB-468) was 2.77 µM and the IC50 (NCI-H1299) was 1.89 µM.
